Data on six molecules can be found in ChEMBL document CHEMBL3779815, “Synthesis of newer 1,2,3-triazole linked chalcone and flavone hybrid compounds and evaluation of their antimicrobial and cytotoxic activities” (Eur J Med Chem, 2016).

One data set has as its system Staphylococcus aureus. In words: Antibacterial activity against Staphylococcus aureus […] after 18 to 24 hrs by micro-dilution method. The format is functional.
In another data set the test system is Enterococcus faecalis. In words: Antibacterial activity against Enterococcus faecalis ATCC 29212 after 18 to 24 hrs by micro-dilution assay. The format is functional. A general note: Broth dilution looks for growth in wells or tubes with falling amounts of substance.
The next data set deals with Escherichia coli. In words: Antibacterial activity against Escherichia coli ATCC 35218 after 18 to 24 hrs by micro-dilution method. It is filed as functional.
In the next data set the test system is Pseudomonas aeruginosa. The data set is described as follows: Antibacterial activity against Pseudomonas aeruginosa […] after 18 to 24 hrs by micro-dilution method. It is filed as functional.
The next data set relates to Shigella boydii. In words: Antibacterial activity against Shigella boydii clinical isolate after 18 to 24 hrs by micro-dilution method. It is filed as functional.
The test system of another data set is Klebsiella pneumoniae. The data set is described as follows: Antibacterial activity against Klebsiella pneumoniae ATCC 27736 after 18 to 24 hrs by micro-dilution method. It is filed as functional.
Data set [1] has as its system Candida albicans. In words: Antifungal activity against Candida albicans ATCC 90028 after 18 to 24 hrs by micro-dilution method. It is filed as functional. Summed up:
(§1)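 Microdilution MIC run as the antibacterial protocol but on Sabouraud dextrose […] pH 7.3±0.2; compounds 100 to 0.78 μg/mL in twofold steps; saline-prepared inocula 1-2 × 10⁷ cfu/mL, 0.01 mL added; 37 °C aerobic, 18-24 h; MIC read as lowest concentration without visible growth or turbidity; fluconazole reference.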

Data set [2] deals with Candida albicans. In words: Antifungal activity against Candida albicans clinical isolate after 18 to 24 hrs by micro-dilution method. It is filed as functional. Summed up: as §1
In a further data set the test system is Candida tropicalis. The data set is described as follows: Antifungal activity against Candida tropicalis ATCC 750 after 18 to 24 hrs by micro-dilution method. It is filed as functional. Summed up: as §1
The next data set concerns Candida parapsilosis. In words: Antifungal activity against Candida parapsilosis ATCC 22019 after 18 to 24 hrs by micro-dilution method. It is filed as functional. Conditions: Lodderomyces parapsilosis. A digest of the protocol: as §1
A further data set has as its system Cryptococcus neoformans. In words: Antifungal activity against Cryptococcus neoformans clinical isolate after 18 to 24 hrs by micro-dilution method. The format is functional. Summed up: as §1
The test system of a further data set is Arthrodermataceae. The data set is described as follows: Antifungal activity against Dermatophyte clinical isolate after 18 to 24 hrs by micro-dilution method. It is filed as functional. Summed up:
as §1

The test system of the next data set is Aspergillus niger. The data set is described as follows: Antifungal activity against Aspergillus niger clinical isolate after 18 to 24 hrs by micro-dilution method. The format is functional. A digest of the protocol:
as §1

Another data set concerns Aspergillus fumigatus. In words: Antifungal activity against Aspergillus fumigatus clinical isolate after 18 to 24 hrs by micro-dilution method. It is filed as functional. A digest of the protocol:
as §1

In a further data set the test system is Plasmodium falciparum. In words: Antimalarial activity against erythrocytic stage of chloroquine sensitive Plasmodium falciparum 3D7 assessed as inhibition of parasitemia after 48 hrs by Giemsa staining based microscopic analysis. It is filed as functional, organism-based. The conditions noted are these: 3D7, 48 h. A digest of the protocol: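 Asynchronous culture on human O⁺ erythrocytes, 1-1.5% parasitemia, 4% hematocrit, RPMI-1640 with HEPES, NaHCO₃, glutamine, gentamycin, Albumax II; drug 0.10-100 μg/mL, 48 h, 37 °C, medium changed at 24 h; triplicate wells; Giemsa thin smears, about 4,000 erythrocytes counted at 1,000X; % parasitemia inhibition versus control gives IC50.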

Data set [3] is described as follows: Cytotoxicity against human HuH7 cells after 72 hrs by MTT assay. The format is cell-based, Huh-7. A digest of the protocol: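 Huh-7 cells, 4 × 10³/well in DMEM with 10% FBS and penicillin-streptomycin-glutamine; eight 2-fold dilutions 100-0.78 μg/mL, 72 h; MTT added 2-4 h, then isopropanol/Triton X-100/HCl solubilization 2 h dark, RT; absorbance 570 nm; CC50 as mean of at least two experiments in duplicate.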
(Tetrazolium dyes change colour on reduction, which living cells bring about.)

The structures appear in SMILES notation. ≈ marks a conversion by molar mass, not a printed value.

In general, MIC refers to the lowest concentration found to suppress growth. Low readings indicate greater potency, high ones weaker potency. The term IC50 denotes the concentration at which inhibition is half-maximal. For orientation: CC50 means the concentration giving 50% cytotoxicity. A high value points to lower toxicity to the cells. On to `COc1cc(OC)c2c(=O)cc(-c3ccc(OCc4cn(-c5ccc(F)cc5Cl)nn4)c(OC)c3)oc2c1`, for which the MIC against Staphylococcus aureus is 50 µg/mL (≈ 92.9 µM); in the data set with Enterococcus faecalis it was above 100 µg/mL; against Escherichia coli, 50 µg/mL (≈ 92.9 µM); against Pseudomonas aeruginosa, above 100 µg/mL; in the data set on Shigella boydii, 50 µg/mL (≈ 92.9 µM); with Klebsiella pneumoniae it was above 100 µg/mL. For the same molecule, the minimum inhibitory concentration (MIC) in the data set on Candida albicans [1] was 12.5 µg/mL (≈ 23.2 µM); with Candida albicans [2], 12.5 µg/mL (≈ 23.2 µM); in the data set with Candida tropicalis, 12.5 µg/mL (≈ 23.2 µM); against Candida parapsilosis, 12.5 µg/mL (≈ 23.2 µM); in the data set with Cryptococcus neoformans, 12.5 µg/mL (≈ 23.2 µM); against Arthrodermataceae, 25 µg/mL (≈ 46.5 µM). In addition, the MIC with Aspergillus niger and against Aspergillus fumigatus was 12.5 µg/mL (≈ 23.2 µM) throughout. Besides, the IC50 in the data set with Plasmodium falciparum was determined as 3.85 µg/mL (≈ 7.16 µM). This molecule also displayed a CC50 at 72 h in data set [3] above 100 µg/mL.

Regarding `COc1cc(O)c(C(=O)/C=C/c2ccc(OCc3cn(-c4ccc(F)cc4Cl)nn3)c(OC)c2)c(OC)c1`, the minimal inhibitory concentration (MIC) against Staphylococcus aureus stood at 6.25 µg/mL (≈ 11.6 µM); against Enterococcus faecalis, 6.25 µg/mL (≈ 11.6 µM); against Escherichia coli it was 12.5 µg/mL (≈ 23.2 µM); against Pseudomonas aeruginosa it was 12.5 µg/mL (≈ 23.2 µM); against Shigella boydii, 12.5 µg/mL (≈ 23.2 µM); in the data set on Klebsiella pneumoniae, 25 µg/mL (≈ 46.3 µM). For the same molecule, the minimum inhibitory concentration (MIC) is 50 µg/mL (≈ 92.6 µM) in the data set on Candida albicans [1]; above 100 µg/mL with Candida albicans [2]; 100 µg/mL (≈ 185 µM) in the data set with Candida tropicalis; above 100 µg/mL against Candida parapsilosis; above 100 µg/mL in the data set with Cryptococcus neoformans; 25 µg/mL (≈ 46.3 µM) in the data set with Arthrodermataceae. The results for the minimum inhibitory concentration (MIC) in the data set with Aspergillus niger and in the data set with Aspergillus fumigatus were 100 µg/mL (≈ 185 µM) and above 100 µg/mL, respectively. Moreover, the IC50 in the data set with Plasmodium falciparum amounted to 6.27 µg/mL (≈ 11.6 µM). Further, the half-maximal cytotoxic concentration (CC50) at 72 h in data set [3] is above 100 µg/mL.

Turning to `COc1cc(O)c(C(=O)/C=C/c2ccc(OC)c(OCc3cn(-c4ccc(F)c(Cl)c4)nn3)c2)c(OC)c1`, the MIC was above 100 µg/mL against Staphylococcus aureus; 100 µg/mL (≈ 185 µM) in the data set on Enterococcus faecalis; 100 µg/mL (≈ 185 µM) in the data set on Escherichia coli; above 100 µg/mL in the data set with Pseudomonas aeruginosa; above 100 µg/mL with Shigella boydii; above 100 µg/mL against Klebsiella pneumoniae. Also, the MIC is above 100 µg/mL in the data set on Candida albicans [1]; above 100 µg/mL in the data set with Candida albicans [2]; 100 µg/mL (≈ 185 µM) against Candida tropicalis; above 100 µg/mL with Candida parapsilosis; 100 µg/mL (≈ 185 µM) against Cryptococcus neoformans; above 100 µg/mL with Arthrodermataceae. The MIC in the data set on Aspergillus niger and in the data set with Aspergillus fumigatus was above 100 µg/mL each time. Besides, the concentration for half-maximal inhibition (IC50) in the data set on Plasmodium falciparum was 7.52 µg/mL (≈ 13.9 µM). Further, the CC50 at 72 h in data set [3] is above 100 µg/mL.

For the molecule `COc1cc(OC)c2c(=O)cc(-c3ccc(OCc4cn(-c5ccc(Cl)cc5)nn4)c(OCc4cn(-c5ccc(Cl)cc5)nn4)c3)oc2c1`, the minimal inhibitory concentration (MIC) came to 12.5 µg/mL (≈ 17.9 µM) in the data set on Staphylococcus aureus; 12.5 µg/mL (≈ 17.9 µM) against Enterococcus faecalis; 6.25 µg/mL (≈ 8.96 µM) against Escherichia coli; 12.5 µg/mL (≈ 17.9 µM) in the data set on Pseudomonas aeruginosa; 25 µg/mL (≈ 35.8 µM) in the data set with Shigella boydii; 12.5 µg/mL (≈ 17.9 µM) against Klebsiella pneumoniae. Besides, the MIC in the data set with Candida albicans [1], against Candida albicans [2], against Candida tropicalis, in the data set on Candida parapsilosis, against Cryptococcus neoformans and in the data set on Arthrodermataceae was above 100 µg/mL each time. The minimal inhibitory concentration (MIC) against Aspergillus niger and against Aspergillus fumigatus was above 100 µg/mL each time. For the same molecule, in the data set with Plasmodium falciparum, the IC50 is 11.3 µg/mL (≈ 16.2 µM). In data set [3], the cytotoxic concentration (CC50) at 72 h is above 100 µg/mL.

Take `C[C@@H]1CC[C@H]2[C@@H](C)C(=O)O[C@@H]3O[C@@]4(C)CC[C@@H]1[C@]32OO4` [ARTEMISININ]: the IC50 in the data set on Plasmodium falciparum was 0.00112 µg/mL (≈ 0.00396 µM). Also, the CC50 at 72 h in [3] was above 100 µg/mL.

As to `COc1cc(O)c(C(=O)/C=C/c2ccc(OCc3cn(-c4ccc(F)cc4Cl)nn3)c(OCc3cn(-c4ccc(F)cc4Cl)nn3)c2)c(OC)c1`, the MIC in the data set on Staphylococcus aureus is above 100 µg/mL; in the data set with Enterococcus faecalis, above 100 µg/mL; in the data set with Escherichia coli, above 100 µg/mL; in the data set on Pseudomonas aeruginosa, 100 µg/mL (≈ 136 µM); in the data set on Shigella boydii, above 100 µg/mL; in the data set on Klebsiella pneumoniae, above 100 µg/mL. Besides, the MIC against Candida albicans [1], in the data set with Candida albicans [2], against Candida tropicalis, against Candida parapsilosis, against Cryptococcus neoformans and with Arthrodermataceae was above 100 µg/mL each time. For the same molecule, the MIC against Aspergillus niger and against Aspergillus fumigatus was above 100 µg/mL each time. Besides, in the data set on Plasmodium falciparum, the IC50 was 8.55 µg/mL (≈ 11.6 µM). In data set [3], this molecule returned a CC50 at 72 h above 100 µg/mL.
